Test results taken from PMC11659308 (Communications Chemistry, 2024).
Peptide text beside a SMILES is read from it.

Columns and labels:
[1] = Asn-Gly isomerisation kinetics followed by time-dependent 1D 1H-NMR; type: physicochemical; details: for k2 (Suc→β-Asp) / k3 (Suc→α-Asp) / t1/2, half-life of the Asn species: 1H-NMR time course, 50 mM Na2HPO4 buffer; for k2 (Suc→β-Asp) / k3 (Suc→α-Asp): COPASI fit; for t1/2, half-life of the Asn species: chemical stability
Procedure, shortened: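 Acetylated Asn-Gly-Xxx-Ala amide tetrapeptide (~1 mg) in 50 mM (final) Na2HPO4 with D2O and DSS/NaN3. pH set with 0.1 M HCl/NaOH. Heated samples sonicated 1 min. 1D 1H spectra at 5–120 min and beyond, until reactant fell below ~10%. COSY/TOCSY assignment. Relative integrals fitted to Asn→Suc (irreversible), Suc⇌β-Asp and Suc⇌α-Asp kinetic model.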

[2] = estimated; cited from earlier work
[3] = native versus reduced and unfolded forms; cited from earlier work

In the case of `CC(=O)N[C@@H](CC(N)=O)C(=O)NCC(=O)N[C@@H](CCCCN)C(=O)N[C@@H](C)C(N)=O` [-NGKA-] (Ac-NGKA-NH2), the “k2 (Suc→β-Asp)” value ([1]; pH 7.4, 28 °C) is reported as 0.334 h⁻¹, the “k3 (Suc→α-Asp)” value ([1]; pH 7.4, 28 °C) is reported as 0.174 h⁻¹ and the “k2 (Suc→β-Asp)” value ([1]; pH 7.4, 37 °C) is reported as 0.643 h⁻¹. The “k3 (Suc→α-Asp)” value ([1]; pH 7.4, 37 °C) was 0.255 h⁻¹, the “k2 (Suc→β-Asp)” value ([1]; pH 7.4, 46 °C) was 2.30 h⁻¹ and the “k3 (Suc→α-Asp)” value ([1]; pH 7.4, 46 °C) was 1.150 h⁻¹. For the same molecule, the “k2 (Suc→β-Asp)” value ([1]; pH 7.4, 55 °C) was 4.00 h⁻¹, the “k3 (Suc→α-Asp)” value ([1]; pH 7.4, 55 °C) was 0.134 h⁻¹ and the “t1/2, half-life of the Asn species” value ([1]; pH 7.4, 28 °C) was 76.6 h. For the same molecule, the “t1/2, half-life of the Asn species” value ([1]; pH 7.4, 37 °C) was 19.1 h, the “t1/2, half-life of the Asn species” value ([1]; pH 7.4, 46 °C) was 9.4 h and the “t1/2, half-life of the Asn species” value ([1]; pH 7.4, 55 °C) was 3.0 h. The “activation Gibbs free energy of the rate-determining initial step (succinimide formation), ∆G‡(1)” value ([1]; pH 7.4, Arrhenius, slope of ln k1 vs 1/T (28-55 °C)) was 20.9 kcal/mol and the “change in Gibbs free energy of the β-Asp formation step, ∆G‡(2)” value ([1]; pH 7.4, Arrhenius, slope of ln k2 vs 1/T (28-55 °C)) was 20.5 kcal/mol.

In the case of `CNC(C)=O` [N-methylacetamide], the “pKa, deprotonation of the amide group” value [2] is listed as 18.

B1: native ribonuclease A: native ribonuclease A, compared with its reduced and unfolded forms (protein, UniProt P61823 27-150, looked up)
Ribonuclease pancreatic: KETAAAKFERQHMDSSTSAASSSNYCNQMMKSRNLTKDRCKPVNTFVHESLADVQAVCSQKNVACKNGQTNCYQSYSTMSITDCRETGSSKYPNCAYKTTQANKHIIVACEGNPYVPVHFDASV
In the case of B1, the “times less prone to asparagine isomerisation than its reduced and unfolded forms” value [3] is given as ~ 30 times.
